Activity calls are given as the source filed them.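 Rule for the calls: active = current rise at least 3 SD above the untreated control mean in each of two repeat wells; inactive = the rest.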
Target: Potassium voltage-gated channel subfamily KQT member 1 (Homo sapiens) (UniProt P51787)
Test: KCNQ1 activators by electrophysiology – IonWorks patch clamp, KCNQ1-CHO cells, orthogonal assay for KCNQ1 potentiator project, confirmation (AID 493184)
Details: automated patch clamp current, at 10 µM
Summary of the method: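 Material: KCNQ1-expressing CHO cells; doses: 10 µM final, single point; probe or stimulus: voltage step from -90 mV holding to +40 mV, 2,000 ms; signal: automated voltage clamp, amphotericin B perforated patch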

Chain of Potassium voltage-gated channel subfamily KQT member 1 (Homo sapiens) (P51787 whole entry, looked up): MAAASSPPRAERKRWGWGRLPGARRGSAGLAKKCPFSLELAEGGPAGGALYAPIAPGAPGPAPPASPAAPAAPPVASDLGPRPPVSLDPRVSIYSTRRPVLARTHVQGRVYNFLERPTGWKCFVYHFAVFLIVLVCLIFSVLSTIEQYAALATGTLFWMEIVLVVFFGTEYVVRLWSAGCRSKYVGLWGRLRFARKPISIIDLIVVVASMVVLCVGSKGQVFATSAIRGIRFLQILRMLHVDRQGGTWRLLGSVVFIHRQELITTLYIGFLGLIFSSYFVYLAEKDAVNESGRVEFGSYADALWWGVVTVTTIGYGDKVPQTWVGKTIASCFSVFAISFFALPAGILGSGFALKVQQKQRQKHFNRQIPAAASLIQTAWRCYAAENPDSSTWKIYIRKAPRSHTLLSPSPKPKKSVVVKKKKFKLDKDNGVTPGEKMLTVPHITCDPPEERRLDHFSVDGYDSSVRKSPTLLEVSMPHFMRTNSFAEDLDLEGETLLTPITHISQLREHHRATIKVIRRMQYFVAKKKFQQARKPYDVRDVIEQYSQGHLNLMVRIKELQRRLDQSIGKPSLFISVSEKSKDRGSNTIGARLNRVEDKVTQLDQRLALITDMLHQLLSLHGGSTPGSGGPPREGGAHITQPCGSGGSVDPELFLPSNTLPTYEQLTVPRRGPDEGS

outcome, inactive:
O=C(C1CCCCC1)N(CCN1CCCC1)c1nc2ccccc2s1
Nc1nonc1C(=O)NCCN=Cc1cc(Cc2ccccc2)cc(Br)c1O
CC(=O)Nc1cccc(/C(C)=N/NC(=O)c2ccc(Cl)cc2Cl)c1
Cn1ccnc1C(OC(=O)c1ccc(Cl)cc1)C(F)(F)F (stereo not given)
COc1ccc(S(=O)(=O)N2CCCC(C(=O)O)C2)cc1 (stereo not given)
O=C(COc1ccc(C(=S)N2CCC(Cc3ccccc3)CC2)cc1)N1CCOCC1
O=C(Oc1c(-c2ccco2)oc2ccccc2c1=O)c1cccnc1
Cc1ccc(-c2csc(=S)[nH]2)cc1
Cc1ccccc1OCc1nnc(SCCN2CCCC2)n1-c1ccccc1
COc1cccc(/C=N/NC(=O)C(C)n2nc(C)c([N+](=O)[O-])c2C)c1O (stereo not given)
NC(=NCCCCCCN=C(N)/N=C(\N)Nc1ccc(Cl)cc1)/N=C(\N)Nc1ccc(Cl)cc1
Cc1ccc(/C=C/C(=O)C2C(=O)c3ccccc3C2=O)cc1
CCC1(c2ccc(Cl)cc2)NC(=S)N(c2ccc(C)c(C)c2)N1 (stereo not given)
O=S(=O)(NC(=S)NC1CCCCC1)c1ccc(Cl)cc1
COc1cccc(NC(=S)NCCN2CCOCC2)c1
Cc1cc(NC(=O)CSc2nc(C3CC3)nc3sc(C)c(C)c23)no1
Cc1cccc(CNC(=O)C2CCCN(c3nn4c(=O)cc(C)nc4s3)C2)c1 (stereo not given)
Cc1cccc(-c2nnc(NC(=O)c3ccc(Cl)cc3)o2)c1
Cc1cc(N2CCN(C)CC2)nc2ccc(NC(=S)NCCCN3CCc4ccccc4C3)cc12
C=C[C@@]1(C)CC(=O)[C@]2(O)[C@@]3(C)[C@@H](O)CCC(C)(C)[C@@H]3[C@H](OC(C)=O)[C@H](O)[C@@]2(C)O1
CN1CCN(C(=O)/C(=C/c2ccccc2)c2ccccc2)CC1
Cc1cccc(Nc2ccccc2C(=O)OCC(=O)N(C)C2CCS(=O)(=O)C2)c1C (stereo not given)
Cc1ccc(S(=O)(=O)N2CCCC(C(=O)Nc3ccc(C(=O)O)cc3)C2)cc1Cl (stereo not given)
Cc1cc(C(=O)OCC(=O)NCc2ccco2)c(C)n1-c1ccc(F)cc1
CCOC(=O)c1sc(N2N=C(C)C(N=Nc3cccc(C)c3)C2=O)nc1C (stereo not given)
Oc1c(Br)cc(Br)cc1/C=N/c1nc2c(s1)CCCC2
O=C(Nc1nnc(-c2ccc3c(c2)CCCC3)o1)c1ccccc1Cl
CCSc1nnc(NC(=O)C2C3C=CC(C3)C2C(=O)O)s1 (stereo not given)
Cc1cc(/C=N\NC(=O)CC(=O)NC2CCCCC2)c(C)n1-c1cccc(Cl)c1Cl
O=C(COc1cccnc1[N+](=O)[O-])Nc1cccc(S(=O)(=O)N2CCCCC2)c1
CC1CCN(c2ccccc2NC(=S)NC(=O)c2cccs2)CC1
Fc1ccc2nc(Nc3nc4c(F)cc(F)cc4s3)sc2c1
CCc1ccc(NC(=O)C(=O)NNC(=O)COc2cccc(OC)c2)cc1
CC1=CC(=O)C=C(C)C1=NOS(=O)(=O)c1ccccc1
Oc1cccc2ccc(Nc3ccccn3)nc12
Cc1ccc(-n2[nH]c(C)c(/C=N/N3C(=O)c4cccc5cccc(c45)C3=O)c2=O)cc1
O=C(Nc1ccc2[nH]c(=S)sc2c1)Nc1ccccc1F
Cc1nc(NCCc2cnc[nH]2)c2oc3ccccc3c2n1
COc1cc2c(cc1OC)CN(C(=O)COc1ccccc1[N+](=O)[O-])CC2
O=C(CNC(=O)c1ccccc1)NCc1ccc(Cl)cc1

Source: PubChem BioAssay
